Source: ChEMBL document CHEMBL1649147, “Antistaphylococcal activity of dihydrophthalazine antifolates, a family of novel antibacterial drugs” (2009)
Values after ≈ are worked out from the molar mass of the structure shown.

Key:
Assay type in all cases: functional
[1] = tested on: Staphylococcus epidermidis; assay: Antibacterial activity against coagulase-negative Staphylococcus epidermidis 057 after 50 passages by agar dilution method
How it was run: (§1)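 Serial passage under drug. Inoculum was ~1 × 10^6 CFU/ml from overnight MHA growth, in 1 ml MHB at 35°C for 24 h. Drug ranged from 4 log2 steps above to 3 log2 steps below the MIC. […] MIC change is given as log2 steps.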

[2] = tested on: Staphylococcus epidermidis; assay: Antibacterial activity against coagulase-negative Staphylococcus epidermidis 225 after 50 passages by agar dilution method; how it was run: as §1
[3] = tested on: Staphylococcus epidermidis; assay: Antibacterial activity against methicillin-susceptible coagulase-negative Staphylococcus epidermidis 051 after 38 passages by agar dilution method
How it was run: (§2)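 Daily serial passage for up to 50 days at 35°C for 24 h in 1 ml MHB. […] Each transfer used 10 µl from the tube nearest the MIC (1–2 dilutions below) with the same turbidity as the drug-free control. […] MICs were measured by agar dilution, with changes given as log2 steps.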

[4] = tested on: Staphylococcus epidermidis; assay: Antibacterial activity against methicillin-susceptible coagulase-negative Staphylococcus epidermidis 057 after 15 passages by agar dilution method; how it was run: as §2
[5] = tested on: Staphylococcus aureus; assay: Antibacterial activity against vancomycin-resistant Staphylococcus aureus VRS1 after 20 passages by agar dilution method; how it was run: as §2
[6] = tested on: Staphylococcus epidermidis; assay: Antibacterial activity against coagulase-negative Staphylococcus epidermidis 051 after 38 passages by agar dilution method; how it was run: as §1
[7] = tested on: Staphylococcus epidermidis; assay: Antibacterial activity against coagulase-negative Staphylococcus epidermidis 225 after 38 passages by agar dilution method; how it was run: as §1
[8] = tested on: Staphylococcus aureus; assay: Antibacterial activity against methicillin-resistant and vancomycin-resistant Staphylococcus aureus VRS1 after 20 passages by agar dilution method; how it was run: as §2
[9] = tested on: Staphylococcus epidermidis; assay: Antibacterial activity against coagulase-negative Staphylococcus epidermidis 057 after 15 passages by agar dilution method; how it was run: as §1
[10] = tested on: Staphylococcus epidermidis; assay: Antibacterial activity against methicillin-resistant, vancomycin-intermediate coagulase-negative Staphylococcus epidermidis 225 after 36 passages by agar dilution method; how it was run: as §2
[11] = tested on: Staphylococcus aureus; assay: Antibacterial activity against methicillin-resistant and vancomycin-resistant Staphylococcus aureus VRS1 after 25 passages by agar dilution method; how it was run: as §2

`COc1ncc(C2c3ccccc3C=NN2C(=O)/C=C/c2cc(Cc3cnc(N)nc3N)cc(OC)c2OC)cn1` (stereo unspecified) showed an MIC [1] of 128 µg/mL (≈ 232 µM) and an MIC [2] of 128 µg/mL (≈ 232 µM).

For `COc1cc(Cc2cnc(N)nc2N)cc(/C=C/C(=O)N2N=Cc3ccccc3C2c2cnc(N(C)C)nc2)c1OC` (stereo unspecified), the MIC [3] was greater than 128 µg/mL, the MIC [4] was greater than 128 µg/mL and the MIC [5] was greater than 128 µg/mL. The MIC [6] was greater than 128 µg/mL, the MIC [7] was greater than 128 µg/mL and the MIC [8] was greater than 128 µg/mL. The MIC [9] was greater than 128 µg/mL.

`COc1cc(Cc2cnc(N)nc2N)cc(/C=C/C(=O)N2N=Cc3ccccc3C2c2cnc(N3CCOCC3)nc2)c1OC` (stereo unspecified) was tested, and the MIC [10] was greater than 128 µg/mL and the MIC [11] was greater than 128 µg/mL.
